Data on six compounds can be found in ChEMBL document CHEMBL1949527, “Use of copper(I) catalyzed azide alkyne cycloaddition (CuAAC) for the preparation of conjugated pyrrolo[2,3-a]carbazole Pim kinase inhibitors” (Eur J Med Chem, 2012).

The structures appear in SMILES notation.

The target of data set [1] is T1, Serine/threonine-protein kinase pim-3 (Homo sapiens, UniProt Q86V86). In words: Inhibition of human recombinant His6-tagged PIM3 expressed in Sf21 cells assessed as residual activity using RSRHSSYPAGT as substrate at 10 uM after 30 mins. The procedure, abridged:
(§1)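 Residual activity at 10 μM inhibitor, run in duplicate. Assay buffer was 50 mM Tris/HCl pH 7.5, 0.1 mM EGTA, 0.1% 2-mercaptoethanol. Reactions were stopped with orthophosphoric acid and spotted onto P81 filters.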

The target in data set [2] is T1, Serine/threonine-protein kinase pim-3. The data set is described as follows: Inhibition of human recombinant His6-tagged PIM3 expressed in Sf21 cells using RSRHSSYPAGT as substrate after 30 mins.
The target of data set [3] is T2, Serine/threonine-protein kinase pim-1 (Homo sapiens, UniProt P11309). The data set is described as follows: Inhibition of human recombinant His6-tagged PIM1 expressed in Sf21 cells using RSRHSSYPAGT as substrate after 30 mins.
Target sequence in this assay (P11309 whole entry): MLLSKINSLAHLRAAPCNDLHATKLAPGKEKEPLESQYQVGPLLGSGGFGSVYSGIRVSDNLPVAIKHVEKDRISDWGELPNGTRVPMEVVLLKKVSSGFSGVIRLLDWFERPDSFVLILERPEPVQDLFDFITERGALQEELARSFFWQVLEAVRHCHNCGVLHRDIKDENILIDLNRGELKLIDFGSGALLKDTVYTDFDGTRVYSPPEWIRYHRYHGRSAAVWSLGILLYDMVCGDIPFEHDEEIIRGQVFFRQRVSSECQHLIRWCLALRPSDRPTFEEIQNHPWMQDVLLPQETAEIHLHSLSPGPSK
The target in data set [4] is T3, Serine/threonine-protein kinase pim-2 (Homo sapiens, UniProt Q9P1W9). The data set is described as follows: Inhibition of human recombinant PIM2 expressed in Escherichia coli assessed as residual activity using RSRHSSYPAGT as substrate at 10 uM after 30 mins. The procedure, abridged: as §1
Target sequence in this assay (Q9P1W9 whole entry, looked up): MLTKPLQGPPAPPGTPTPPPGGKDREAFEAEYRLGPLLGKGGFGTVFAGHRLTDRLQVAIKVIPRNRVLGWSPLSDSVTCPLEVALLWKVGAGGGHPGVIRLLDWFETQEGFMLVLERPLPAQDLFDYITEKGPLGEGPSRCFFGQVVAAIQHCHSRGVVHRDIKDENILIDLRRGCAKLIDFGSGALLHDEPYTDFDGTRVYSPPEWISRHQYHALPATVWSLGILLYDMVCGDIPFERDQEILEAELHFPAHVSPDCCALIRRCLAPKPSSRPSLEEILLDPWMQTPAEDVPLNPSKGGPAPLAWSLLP
Data set [5] concerns the target T2, Serine/threonine-protein kinase pim-1. The data set is described as follows: Inhibition of human recombinant His6-tagged PIM1 expressed in Sf21 cells assessed as residual activity using RSRHSSYPAGT as substrate at 10 uM after 30 mins. The procedure, abridged:
as §1
Target sequence in this assay (P11309 whole entry, looked up): as the sequence (P11309 whole entry) above

For another data set, the system named is PC-3. The data set is described as follows: Cellular uptake in human PC3 cells at 10 uM after 24 hrs by fluorescence microscopy. The format is ADME, cell-based. Conditions: pc-3, 24 h; call rule not given here. The procedure, abridged:
(§2)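 PC-3 cells in RPMI-1640 with 10% FBS, 2 mM L-glutamine and penicillin/streptomycin were grown overnight on coverslips, then exposed to 10 μM compound in DMSO (vehicle control 0,1% DMSO) for 24 h. Cells were PBS-washed, fixed 15 min in 4% paraformaldehyde and mounted. Fluorescence microscopy used a DAPI filter. Mean intensity was background-corrected and averaged from three regions in two parallel samples.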

The target in data set [6] is T3, Serine/threonine-protein kinase pim-2. The data set is described as follows: Inhibition of human recombinant PIM2 expressed in Escherichia coli using RSRHSSYPAGT as substrate after 30 mins.
Target sequence in this assay (Q9P1W9 whole entry): as the sequence (Q9P1W9 whole entry, looked up) above
The nature of data set [7]: Drug uptake in human PC3 cell cytoplasm at 10 uM after 24 hrs by fluorescence microscopy. Conditions: pc-3, 24 h. The format is ADME, cell-based. The essentials:
as §2

The nature of data set [8]: Drug uptake in human PC3 cell nucleus at 10 uM after 24 hrs by fluorescence microscopy. The format is ADME, cell-based. Conditions: pc-3, 24 h. The procedure, abridged: as §2

Usually IC50 stands for the concentration at which inhibition is half-maximal. Consider `C[N+](C)(CCO)Cc1cn(CCCCn2c3ccccc3c3ccc4c(C=O)c[nH]c4c32)nn1`, for which the Activity amounted to 28% in [1], 65% in data set [4] and 9% in [5]. Also, the IC50 in data set [2] turned out to be 490 nM; in data set [3] it was 327 nM.
`O=Cc1c[nH]c2c1ccc1c3ccccc3[nH]c12`: the Drug uptake entry in the data set with PC-3 is “Not Active”.
With `O=Cc1cn2c3c1ccc1c4ccccc4n(c13)CCCC2`, the Activity came to 1% in data set [1], 6% in data set [4] and 7% in [5]. The results for the IC50 in data set [2], in [3] and in [6] were 13 nM, 8 nM and 350 nM, respectively.
Consider `CN(C)c1cccc2c(S(=O)(=O)NCc3cn(CCCCn4c5ccccc5c5ccc6c(C=O)c[nH]c6c54)nn3)cccc12`, for which the Activity in [1] turned out to be 38%; in data set [4], 66%; in data set [5], 17%. The Drug uptake entry in [7] was “Active”; in data set [8], “Not Active”.
Take `[N-]=[N+]=NCCCCn1c2ccccc2c2ccc3c(C=O)c[nH]c3c21`: the Activity in data set [1] was determined as 14%; in data set [4] it was 22%; in data set [5], 9%. The IC50 was 108 nM in data set [2] and 105 nM in data set [3].
As to `O=Cc1c[nH]c2c1ccc1c3ccccc3n(CCCCn3cc(CO)nn3)c12`, the Activity was found to be 23% in [1], 36% in data set [4] and 8% in data set [5]. The IC50 worked out at 235 nM in [2] and 315 nM in data set [3].
